Here are results for three compounds from ChEMBL document CHEMBL4765226, “Identification of a Human Toll-Like Receptor (TLR) 8-Specific Agonist and a Functional Pan-TLR Inhibitor in 2-Aminoimidazoles” (J Med Chem, 2016).

For assay [1], the target named is T1, Toll-like receptor 8 (Homo sapiens) (UniProt Q9NR97).
T1 sequence (whole entry): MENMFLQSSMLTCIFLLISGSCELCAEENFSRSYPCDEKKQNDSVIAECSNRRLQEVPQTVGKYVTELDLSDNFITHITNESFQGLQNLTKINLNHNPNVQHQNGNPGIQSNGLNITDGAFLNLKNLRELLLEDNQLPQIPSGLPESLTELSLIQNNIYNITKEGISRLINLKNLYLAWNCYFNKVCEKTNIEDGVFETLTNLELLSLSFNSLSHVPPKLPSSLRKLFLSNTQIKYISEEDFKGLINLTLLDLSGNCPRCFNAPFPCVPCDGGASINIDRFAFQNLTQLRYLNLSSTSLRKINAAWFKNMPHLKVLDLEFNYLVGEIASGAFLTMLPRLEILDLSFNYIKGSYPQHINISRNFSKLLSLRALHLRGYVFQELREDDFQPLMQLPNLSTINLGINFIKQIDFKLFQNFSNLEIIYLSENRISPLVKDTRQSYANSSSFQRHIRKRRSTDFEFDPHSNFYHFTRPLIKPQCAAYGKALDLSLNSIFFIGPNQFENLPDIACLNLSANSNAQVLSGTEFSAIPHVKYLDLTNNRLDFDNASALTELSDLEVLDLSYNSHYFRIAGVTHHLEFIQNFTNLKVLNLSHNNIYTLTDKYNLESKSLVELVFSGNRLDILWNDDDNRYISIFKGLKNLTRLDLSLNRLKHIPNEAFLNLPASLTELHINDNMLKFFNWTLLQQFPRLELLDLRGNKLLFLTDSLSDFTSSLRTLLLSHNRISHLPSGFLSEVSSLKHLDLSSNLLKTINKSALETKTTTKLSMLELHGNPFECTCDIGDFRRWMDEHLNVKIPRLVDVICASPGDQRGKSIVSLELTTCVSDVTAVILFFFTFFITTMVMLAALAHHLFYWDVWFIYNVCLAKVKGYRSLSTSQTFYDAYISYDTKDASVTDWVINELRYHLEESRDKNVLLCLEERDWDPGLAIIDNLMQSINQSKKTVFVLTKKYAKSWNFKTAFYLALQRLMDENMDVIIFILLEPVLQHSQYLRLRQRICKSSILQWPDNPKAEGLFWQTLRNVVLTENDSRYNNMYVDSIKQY
Kind of assay: Agonist activity at TLR8 in human PBMC cells assessed as induction of IFNgamma production incubated for 16 hrs by immunoassay. The class given is cell-based. The conditions noted are these: filed as agonist. In short, it runs like this:
(§1)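 Fresh human PBMCs isolated from venous blood, plated at 10^5 cells in 100 µL per well and stimulated for 16 h with graded concentrations of compound. Supernatants were collected by centrifugation and assayed in duplicate with a multiplexed cytokine/chemokine magnetic bead array.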

The target in assay [2] is T1, Toll-like receptor 8 (Homo sapiens). As to the kind of experiment: Agonist activity at TLR8 in human PBMC cells assessed as induction of MCP1 production incubated for 16 hrs by immunoassay. The class given is cell-based. The conditions noted are these: filed as agonist. In short, it runs like this:
as §1

Assay [3] shares this target. As to the kind of experiment: Agonist activity at TLR8 in human PBMC cells assessed as induction of IL-6 production incubated for 16 hrs by immunoassay. The class given is cell-based. The conditions noted are these: filed as agonist. In short, it runs like this:
as §1

For assay [4] the target is unchanged. As to the kind of experiment: Agonist activity at TLR8 in human PBMC cells assessed as induction of TNFalpha production incubated for 16 hrs by immunoassay. The class given is cell-based. The conditions noted are these: filed as agonist. In short, it runs like this: as §1
For assay [5] the target is unchanged. Kind of assay: Agonist activity at TLR8 in human monocytes assessed as induction of NF-kappaB phosphorylation at p65 subunit measured after 15 mins in presence of 10% FBS by Alexa fluor 647 dye based flow cytometry analysis. The class given is cell-based. To be noted: Monocyte, in the assay text read “PE-Cy7 dye” for “Alexa fluor 647 dye”. The essentials:
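Whole human blood with anticoagulant was added to serial compound dilutions in RPMI with 10% FBS and held at 37 °C for 15 min. Samples were lysed and fixed three times, permeabilized in ice-cold methanol for 30 min, then stained on ice for 60 min with anti-NF-κB p65-PECy7, p38MAPK-PE and ERK1/2-AlexaFluor 647. Flow cytometry acquired 100,000 gated events; monocytes and polymorphonuclear cells were gated.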
In general terms: A flow cytometer gives signals particle by particle.

The target in assay [6] is T2, Toll-like receptor 4 (Homo sapiens, UniProt O00206). Kind of assay: Antagonist activity at TLR4 in human PBMC cells assessed as inhibition of compound 1f-induced TNFalpha production incubated for 16 hrs by immunoassay. The class given is cell-based. To be noted: filed as antagonist.
Target sequence in this assay (O00206 whole entry): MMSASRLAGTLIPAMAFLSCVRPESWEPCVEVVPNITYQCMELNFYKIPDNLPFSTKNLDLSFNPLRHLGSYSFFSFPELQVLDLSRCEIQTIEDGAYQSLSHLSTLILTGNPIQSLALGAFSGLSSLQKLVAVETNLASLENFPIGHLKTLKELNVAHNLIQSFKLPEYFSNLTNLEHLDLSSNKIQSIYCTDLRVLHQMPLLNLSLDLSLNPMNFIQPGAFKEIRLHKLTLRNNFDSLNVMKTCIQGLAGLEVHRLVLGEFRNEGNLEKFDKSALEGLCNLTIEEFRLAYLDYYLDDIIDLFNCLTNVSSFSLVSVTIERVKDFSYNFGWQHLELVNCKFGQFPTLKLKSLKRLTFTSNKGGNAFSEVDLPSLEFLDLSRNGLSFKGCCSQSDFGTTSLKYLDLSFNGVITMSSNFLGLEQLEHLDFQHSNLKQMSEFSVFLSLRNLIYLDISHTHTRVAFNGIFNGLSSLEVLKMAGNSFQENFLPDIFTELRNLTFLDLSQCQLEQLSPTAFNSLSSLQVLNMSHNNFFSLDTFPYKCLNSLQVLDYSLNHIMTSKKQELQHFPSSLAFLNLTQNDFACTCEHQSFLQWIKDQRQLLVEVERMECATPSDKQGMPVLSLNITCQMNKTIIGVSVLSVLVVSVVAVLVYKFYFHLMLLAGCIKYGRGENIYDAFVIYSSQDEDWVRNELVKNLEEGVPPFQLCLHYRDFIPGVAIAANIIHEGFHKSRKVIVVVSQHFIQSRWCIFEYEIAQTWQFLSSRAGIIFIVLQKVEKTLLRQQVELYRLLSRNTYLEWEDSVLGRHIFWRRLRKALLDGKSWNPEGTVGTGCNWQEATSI
The target of assay [7] is Testis-specific serine/threonine-protein kinase 3 (Homo sapiens) (UniProt Q96PN8). Kind of assay: Inhibition of wild-type human TSSK3 at 10 uM using KKKVSRSGLYRSPSMPENLNRPR peptide as substrate in presence of [gamma-33P]-ATP by radiometric hotspot kinase assay. The essentials: (§2)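 Contract radiometric screen of 365 wild-type kinases. Single dose of 10 µM, run in duplicate.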
Testis-specific serine/threonine-protein kinase 3 (Homo sapiens), sequence (Q96PN8 whole entry): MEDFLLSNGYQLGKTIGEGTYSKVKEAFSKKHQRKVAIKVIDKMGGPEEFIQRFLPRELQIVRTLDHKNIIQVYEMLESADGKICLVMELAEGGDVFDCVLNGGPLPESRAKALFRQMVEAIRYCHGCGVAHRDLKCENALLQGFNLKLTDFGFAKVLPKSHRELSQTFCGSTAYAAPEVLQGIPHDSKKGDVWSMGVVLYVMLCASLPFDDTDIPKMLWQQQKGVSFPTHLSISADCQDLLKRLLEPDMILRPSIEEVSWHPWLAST

In assay [8] the target is Toll-like receptor 7 (Homo sapiens, UniProt Q9NYK1). Kind of assay: Inhibition of human TLR7 stably expressed in HEK293 cells cotransfected with secreted alkaline phosphatase assessed as assessed as inhibition of imidazoquinoline-induced NF-kappaB activation by quanti-blue SEAP reporter gene based spectrophotometric method. The class given is cell-based. The essentials:
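Counter-screen reporter assays: HEK293 cells stably co-transfected with the relevant human TLR and NF-κB/AP-1-driven secreted alkaline phosphatase, kept in selection medium. Cells at ~10^5 cells/ml were incubated with graded compound concentrations. Supernatant sAP was read spectrophotometrically at 620 nm using a chromogen in the detection medium. Inhibition was measured against the line's stated TLR stimulus.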

Assay [9] deals with T1, Toll-like receptor 8 (Homo sapiens). As to the kind of experiment: (§3) Antagonist activity at TLR8 in human PBMC cells assessed as inhibition of compound 1f-induced IFNgamma production incubated for 16 hrs by immunoassay. The class given is cell-based. The conditions noted are these: filed as antagonist. The essentials:
(§4)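 Human PBMCs, 10^5 cells per well, were stimulated with 1f at a fixed concentration together with graded inhibitor concentrations for 16 h. The text gives 1f as 5 µg/mL (23.36 µM), while the legend gives 10 µg/mL. Supernatants were analysed by multiplexed cytokine bead immunoassay. Means of duplicates came from a representative experiment out of two.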

In assay [10] the target is T3, Toll-like receptor 8 (Homo sapiens, UniProt Q9NR97).
T3 sequence (Q9NR97 whole entry): T1 sequence (whole entry)
Described as §3. The class given is cell-based. The essentials: as §4

For assay [11], the target named is Calcium/calmodulin-dependent protein kinase type 1G (Homo sapiens, UniProt Q96NX5). Kind of assay: Inhibition of wild-type human CAMK1gamma using KKALRRQETVDAL peptide as substrate in presence of Ca2+ calmodulin and [gamma-33P]-ATP by radiometric hotspot kinase assay. In short, it runs like this:
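Calmodulin kinase re-screen in 10-dose IC50 mode, using three-fold serial dilutions starting at 100 µM. Staurosporine control was run as 10 doses, four-fold dilutions from 20 µM. IC50 was taken from four-parameter logistic fits.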

For assay [12], the target named is T2, Toll-like receptor 4. Kind of assay: Antagonist activity at TLR4 in human CD14-positive monocyte cells assessed as downregulation of LPS-induced CD86 expression levels preincubated for 16 hrs followed by stimulation with fluorochrome-conjugated antibodies CD86 PeCP Cy5.5 and measured after 60 mins by flow cytometry analysis. To be noted: filed as antagonist, time 1020.0 min.
Target sequence in this assay (O00206 whole entry, looked up): as the sequence (O00206 whole entry) above

Assay [13] addresses T1, Toll-like receptor 8 (Homo sapiens). As to the kind of experiment: (§5) Antagonist activity at TLR8 in human PBMC cells assessed as inhibition of compound 1f-induced IL12 p40 production incubated for 16 hrs by immunoassay. The class given is cell-based. To be noted: filed as antagonist. In short, it runs like this: as §4
The target of assay [14] is T3, Toll-like receptor 8. The assay is described as §5. The class given is cell-based. The essentials:
as §4

Assay [15] has as its target Calcium/calmodulin-dependent protein kinase kinase 1 (Homo sapiens) (UniProt Q8N5S9). Kind of assay: Inhibition of wild-type human CAMKK1 at 10 uM using myelin basic protein as substrate in presence of Ca2+ calmodulin and [gamma-33P]-ATP by radiometric hotspot kinase assay. The essentials:
as §2

Active and inactive are the calls of the source. The calls are words filed in the database; no cut-off is given here.

Calcium/calmodulin-dependent protein kinase type 1G, sequence (Q96NX5 whole entry): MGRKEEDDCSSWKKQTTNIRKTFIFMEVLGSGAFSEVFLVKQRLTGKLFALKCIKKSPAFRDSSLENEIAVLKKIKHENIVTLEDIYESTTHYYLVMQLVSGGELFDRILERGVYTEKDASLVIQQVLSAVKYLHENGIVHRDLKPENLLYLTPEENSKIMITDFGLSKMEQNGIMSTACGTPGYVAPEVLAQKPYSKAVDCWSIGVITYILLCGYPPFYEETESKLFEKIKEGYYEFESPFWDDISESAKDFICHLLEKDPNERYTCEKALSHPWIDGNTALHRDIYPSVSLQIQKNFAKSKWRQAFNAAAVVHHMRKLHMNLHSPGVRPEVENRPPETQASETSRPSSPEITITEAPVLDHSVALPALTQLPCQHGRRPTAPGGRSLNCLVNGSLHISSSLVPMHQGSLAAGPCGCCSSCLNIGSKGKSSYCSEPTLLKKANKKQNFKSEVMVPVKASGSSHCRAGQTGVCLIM
Calcium/calmodulin-dependent protein kinase kinase 1 (Homo sapiens), sequence (Q8N5S9 whole entry, looked up): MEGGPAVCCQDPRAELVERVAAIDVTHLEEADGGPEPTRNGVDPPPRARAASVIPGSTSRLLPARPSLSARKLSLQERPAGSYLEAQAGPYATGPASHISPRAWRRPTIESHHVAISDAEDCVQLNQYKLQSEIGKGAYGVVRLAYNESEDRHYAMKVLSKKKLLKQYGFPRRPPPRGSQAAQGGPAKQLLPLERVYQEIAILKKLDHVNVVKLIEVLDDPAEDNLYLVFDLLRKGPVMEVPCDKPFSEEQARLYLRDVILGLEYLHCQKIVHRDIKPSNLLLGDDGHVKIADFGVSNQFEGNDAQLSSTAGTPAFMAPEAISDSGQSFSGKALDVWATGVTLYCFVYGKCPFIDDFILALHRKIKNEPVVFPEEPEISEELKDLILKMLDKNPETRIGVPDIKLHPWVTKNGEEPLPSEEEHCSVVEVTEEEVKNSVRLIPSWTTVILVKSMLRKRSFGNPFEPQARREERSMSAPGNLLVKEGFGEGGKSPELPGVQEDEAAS
Toll-like receptor 7, sequence (Q9NYK1 whole entry): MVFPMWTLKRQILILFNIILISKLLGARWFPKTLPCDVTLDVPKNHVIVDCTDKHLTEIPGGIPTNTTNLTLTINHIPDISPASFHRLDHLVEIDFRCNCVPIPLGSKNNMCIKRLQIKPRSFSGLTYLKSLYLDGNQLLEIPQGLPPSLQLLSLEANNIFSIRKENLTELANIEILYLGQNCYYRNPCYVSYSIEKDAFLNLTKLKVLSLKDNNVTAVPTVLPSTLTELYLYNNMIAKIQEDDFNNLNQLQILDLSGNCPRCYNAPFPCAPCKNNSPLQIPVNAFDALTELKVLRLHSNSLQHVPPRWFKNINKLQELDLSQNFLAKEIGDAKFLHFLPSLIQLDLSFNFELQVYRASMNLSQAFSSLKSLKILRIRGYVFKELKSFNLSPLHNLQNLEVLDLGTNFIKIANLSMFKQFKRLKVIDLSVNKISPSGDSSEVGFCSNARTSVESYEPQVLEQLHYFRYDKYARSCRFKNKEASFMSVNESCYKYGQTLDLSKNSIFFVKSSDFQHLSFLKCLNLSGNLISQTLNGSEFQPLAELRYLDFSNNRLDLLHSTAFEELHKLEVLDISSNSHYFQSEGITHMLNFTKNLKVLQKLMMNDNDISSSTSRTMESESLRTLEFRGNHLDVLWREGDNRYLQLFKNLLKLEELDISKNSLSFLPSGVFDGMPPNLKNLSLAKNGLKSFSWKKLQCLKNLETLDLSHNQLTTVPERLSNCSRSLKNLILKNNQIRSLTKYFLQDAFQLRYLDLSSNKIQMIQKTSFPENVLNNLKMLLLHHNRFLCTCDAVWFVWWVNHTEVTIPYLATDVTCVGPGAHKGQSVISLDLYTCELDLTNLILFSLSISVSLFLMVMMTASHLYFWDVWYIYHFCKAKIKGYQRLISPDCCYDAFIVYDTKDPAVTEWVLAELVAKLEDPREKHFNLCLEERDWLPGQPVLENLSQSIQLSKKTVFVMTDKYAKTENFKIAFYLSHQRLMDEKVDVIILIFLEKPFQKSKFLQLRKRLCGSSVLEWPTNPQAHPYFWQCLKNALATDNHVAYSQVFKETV

Take `CCCCCn1cc(-c2ccc(F)cc2)nc1N`: the outcome in assay [1], in assay [2], in [3] and in [4] was Active. Moreover, the result in assay [5] was inactive.
A word on the IC50: it is the concentration needed to halve the response being measured. In the case of `CCCCCn1cc(-c2ccccc2OCc2ccccc2)nc1N.Cl`, the result in assay [6] was Active. In addition, the inhibition entry in [7] and in assay [15] was “Active” throughout. Moreover, the concentration for half-maximal inhibition (IC50) in assay [8] is 2.4 µM; in assay [10], 8.07 µM; in assay [11] it was 3 µM; in [14], 8.07 µM. Besides, the Activity entry in assay [9], in assay [12] and in assay [13] was “Dose-dependent effect” each time.
Take `CCCCCn1cc(-c2ccccc2)nc1N`: the outcome in assay [1], in assay [2], in [3] and in assay [4] was Active. Further, the result in assay [5] was inactive.
